The values below come from ChEMBL document CHEMBL4138096, “Design, synthesis, molecular docking and cytotoxic evaluation of novel 2-furybenzimidazoles as VEGFR-2 inhibitors” (Eur J Med Chem, 2017).

Molecules are shown by their SMILES. Where only a bound is given, the exact number is not on record here.

As usually defined, the IC50 is the midpoint of a concentration-inhibition curve.

The test system of test [1] is MCF7. The test is described as follows: Inhibition of VEGFR2 protein expression in human MCF7 cells at cytotoxic IC50 after 24 hrs by ELISA relative to untreated control. Type of test: functional. In a few lines: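 MCF-7 cells treated with compound in DMSO for 24 h at 37 °C, humidified 5% CO2. Cells were harvested and homogenised in saline. VEGFR-2 in homogenate was measured by double-antibody sandwich ELISA (monoclonal capture, biotinylated goat polyclonal detection, avidin-biotin-peroxidase, TMB, OD 451 nm). Levels (ng/ml) came from a standard curve as duplicate determinations, and % change was taken versus untreated cells.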
On the technique in general: An ELISA detects its analyte on a solid surface through an enzyme-linked reagent.

Test [2] relates to MCF7. The test is described as follows: Cytotoxicity against human MCF7 cells assessed as reduction in cell viability after 48 hrs by SRB assay. Type of test: functional, cell-based. To be noted: MCF7, 48 h. In a few lines:
(§1)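 Cells seeded and allowed to attach 24 h, then exposed to compound at […] for 48 h at 37 °C, 5% CO2. Fixed, stained with sulforhodamine B, bound dye released in Tris EDTA and read on ELISA reader. IC50 taken from survival curve (surviving fraction vs concentration); mean of four independent experiments.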
On the technique in general: In SRB staining, fixed cells bind dye roughly in proportion to their protein.

The test system of the next test is HepG2. The test is described as follows: Cytotoxicity against human HepG2 cells assessed as reduction in cell viability after 48 hrs by SRB assay. Format: functional, cell-based. To be noted: HepG2, 48 h. In a few lines: as §1
Test [3] has as its target Vascular endothelial growth factor receptor 2 (Homo sapiens, UniProt P35968). The test is described as follows: Inhibition of human VEGFR2 using TMB substrate by ELISA.

Vascular endothelial growth factor receptor 2, sequence (P35968 whole entry): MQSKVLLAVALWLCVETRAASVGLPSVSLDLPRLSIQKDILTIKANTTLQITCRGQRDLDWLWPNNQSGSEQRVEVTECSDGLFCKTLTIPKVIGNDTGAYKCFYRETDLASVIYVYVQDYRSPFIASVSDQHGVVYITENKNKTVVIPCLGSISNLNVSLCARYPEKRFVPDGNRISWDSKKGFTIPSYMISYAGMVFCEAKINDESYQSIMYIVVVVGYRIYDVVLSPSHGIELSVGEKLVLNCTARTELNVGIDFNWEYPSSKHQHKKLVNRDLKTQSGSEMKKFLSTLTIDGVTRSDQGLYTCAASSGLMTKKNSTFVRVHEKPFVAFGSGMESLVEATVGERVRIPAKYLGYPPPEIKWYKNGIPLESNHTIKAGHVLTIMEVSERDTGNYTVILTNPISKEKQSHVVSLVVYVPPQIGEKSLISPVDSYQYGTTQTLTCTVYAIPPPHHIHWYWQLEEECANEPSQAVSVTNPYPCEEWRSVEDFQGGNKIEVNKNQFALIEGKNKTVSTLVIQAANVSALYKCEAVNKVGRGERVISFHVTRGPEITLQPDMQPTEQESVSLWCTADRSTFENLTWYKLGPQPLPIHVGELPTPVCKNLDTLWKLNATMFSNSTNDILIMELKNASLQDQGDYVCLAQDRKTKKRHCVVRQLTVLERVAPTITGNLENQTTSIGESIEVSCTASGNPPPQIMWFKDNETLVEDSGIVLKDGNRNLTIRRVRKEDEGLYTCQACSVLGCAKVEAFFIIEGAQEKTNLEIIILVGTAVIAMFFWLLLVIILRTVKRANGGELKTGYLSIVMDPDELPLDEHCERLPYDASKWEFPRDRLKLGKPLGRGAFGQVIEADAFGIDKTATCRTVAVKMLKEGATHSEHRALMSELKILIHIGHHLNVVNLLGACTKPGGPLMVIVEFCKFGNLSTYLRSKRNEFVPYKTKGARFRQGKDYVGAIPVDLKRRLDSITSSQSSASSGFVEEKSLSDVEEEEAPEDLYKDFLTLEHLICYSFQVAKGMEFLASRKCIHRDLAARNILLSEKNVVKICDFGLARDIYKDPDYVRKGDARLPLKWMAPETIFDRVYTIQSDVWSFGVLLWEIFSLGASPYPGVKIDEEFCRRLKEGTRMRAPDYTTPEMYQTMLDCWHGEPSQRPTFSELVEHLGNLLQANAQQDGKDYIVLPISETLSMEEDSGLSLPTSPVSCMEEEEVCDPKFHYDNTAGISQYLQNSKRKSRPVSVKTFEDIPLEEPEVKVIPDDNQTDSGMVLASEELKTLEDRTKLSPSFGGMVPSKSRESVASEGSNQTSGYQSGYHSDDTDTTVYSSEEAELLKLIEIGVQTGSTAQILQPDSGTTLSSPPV

`NC(=O)/C(=C\c1ccccc1)n1c(-c2ccco2)nc2ccccc21`: the “inhibition (INH)” value with MCF7 [1] was 80%. For the same molecule, the IC50 in the test with MCF7 [2] is 38.6 µM; with HepG2, 63 µM.
On to `ClC(Cl)(Cl)c1nnc(Cn2c(-c3ccco3)nc3ccccc32)o1`, for which the figures for the IC50 in the test on MCF7 [2] and in the test with HepG2 were above 131 µM and 85.6 µM, respectively.
For `O=C(Cn1c(-c2ccco2)nc2ccccc21)N/N=C/c1ccccc1Cl`, the IC50 in test [3] turned out to be 0.64 µM; in the test with MCF7 [2] it was 26.1 µM; in the test on HepG2 it was 25.9 µM. Besides, the “inhibition (INH)” value in the test with MCF7 [1] is 94%.
As for `CC/C(=C(\c1ccccc1)c1ccc(OCCN(C)C)cc1)c1ccccc1` [TAMOXIFEN], the “inhibition (INH)” value with MCF7 [1] is on record as 98%.
With `Cc1ccc(-c2nc3ccccc3n2CC(=O)O)o1`, the “inhibition (INH)” value with MCF7 [1] is listed as 20%. For the same molecule, the IC50 is 139 µM in the test on MCF7 [2] and above 195 µM with HepG2.
For `NNC(=O)CSc1nnc(Cn2c(-c3ccco3)nc3ccccc32)s1`, the IC50 in test [3] came to 1.41 µM; in the test with MCF7 [2] it was 21.4 µM; with HepG2, 26.9 µM. For the same molecule, in the test on MCF7 [1], the “inhibition (INH)” value turned out to be 96%.
As to `Cc1ccc(-c2nc3ccccc3n2CC(=O)NN)o1`, the “inhibition (INH)” value in the test with MCF7 [1] worked out at 24%. The IC50 was 68.3 µM in the test with MCF7 [2] and above 185 µM in the test with HepG2.
For `c1ccc2[nH]c(-c3ccc(CN4CCOCC4)o3)nc2c1` the same measures were 58%, 55.5 µM and 128 µM.
In the case of `COC(=O)Cn1c(-c2ccco2)nc2ccccc21`, in the test with MCF7 [1], the “inhibition (INH)” value was determined as 61%. For the same molecule, the figures for the 50% inhibitory concentration (IC50) in the test on MCF7 [2] and in the test with HepG2 were 80.6 µM and 67.3 µM, respectively.
For the molecule `Cc1ccc(-c2nc3ccccc3[nH]2)o1`, the “inhibition (INH)” value in the test with MCF7 [1] was found to be 39%. In addition, the IC50 in the test with MCF7 [2] was determined as 55.6 µM.
For the molecule `CNC(=O)c1cc(Oc2ccc(NC(=O)Nc3ccc(Cl)c(C(F)(F)F)c3)cc2)ccn1` [SORAFENIB], in the test with MCF7 [1], the “inhibition (INH)” value is 95.75%. The IC50 with MCF7 [2] turned out to be 4.33 µg/mL.
On to `CCOC(=O)Cn1c(-c2ccco2)nc2ccccc21`, for which, in the test on MCF7 [1], the “inhibition (INH)” value is 57%. The results for the 50% inhibitory concentration (IC50) in the test on MCF7 [2] and with HepG2 were 57.3 µM and above 185 µM, respectively.
For the molecule `CCOC(=O)Cn1c(-c2ccc(C)o2)nc2ccccc21`, the “inhibition (INH)” value in the test on MCF7 [1] turned out to be 25%. Further, the IC50 was 63.5 µM with MCF7 [2] and above 176 µM in the test on HepG2.
For `Cc1ccc(-c2nc3ccccc3n2C(=O)C(=O)n2c(-c3ccc(C)o3)nc3ccccc32)o1`, in the test on MCF7 [1], the “inhibition (INH)” value was 17%. Also, the IC50 with MCF7 [2] is 65.6 µM; with HepG2, above 111 µM.
For `N#C/C(=C1/SCC(=O)N1c1ccccc1)n1c(-c2ccco2)nc2ccccc21`, the “inhibition (INH)” value in the test on MCF7 [1] is 55%. The IC50 in the test with MCF7 [2] worked out at 55.9 µM; in the test with HepG2, 39.6 µM.
As for `O=C(O)Cn1c(-c2ccco2)nc2ccccc21`, in the test on MCF7 [1], the “inhibition (INH)” value was 61%. Also, the IC50 in the test with MCF7 [2] turned out to be 63.1 µM; in the test with HepG2, 149 µM.
On to `c1coc(-c2nc3ccccc3[nH]2)c1` [FUBERIDAZOLE], for which, in the test on MCF7 [1], the “inhibition (INH)” value is 43%. The IC50 came out at 106 µM in the test with MCF7 [2] and 103 µM with HepG2.
Take `N=C(Cn1c(-c2ccco2)nc2ccccc21)NN`: in the test with MCF7 [1], the “inhibition (INH)” value is given as 27%. In addition, the IC50 is 53.1 µM with MCF7 [2] and 74.5 µM in the test on HepG2.
For `N#CCn1c(-c2ccco2)nc2ccccc21`, in that order: 39%, 88.1 µM and 88.1 µM.
In the case of `O=C1CS/C(=C/n2c(-c3ccco3)nc3ccccc32)N1`, in the test with MCF7 [1], the “inhibition (INH)” value was determined as 86%. For the same molecule, the IC50 in the test with MCF7 [2] stood at 29.1 µM; in the test with HepG2, 31.1 µM.
Take `NC(=O)/C(=C\c1ccccc1Cl)n1c(-c2ccco2)nc2ccccc21`: the “inhibition (INH)” value in the test on MCF7 [1] is listed as 57%. Also, the 50% inhibitory concentration (IC50) in the test with MCF7 [2] turned out to be 40 µM; in the test with HepG2, 44.8 µM.
On to `CCOC(=O)CSc1nnc(Cn2c(-c3ccco3)nc3ccccc32)s1`, for which the “inhibition (INH)” value with MCF7 [1] is on record as 92%. The IC50 with MCF7 [2] was 28.5 µM; with HepG2 it was 62.1 µM.
Take `SC1=NNCC(n2c(-c3ccco3)nc3ccccc32)=N1`: the “inhibition (INH)” value in the test with MCF7 [1] is listed as 40%. Besides, the figures for the IC50 with MCF7 [2] and in the test on HepG2 were 60.5 µM and 62.1 µM, respectively.
As to `O=C(CCl)n1c(-c2ccco2)nc2ccccc21`, in the test on MCF7 [1], the “inhibition (INH)” value is 40%. Further, the IC50 in the test on MCF7 [2] and in the test with HepG2 was 60.9 µM each time.
With `Cc1ccc(-c2nc3ccccc3n2C(=O)n2c(-c3ccc(C)o3)nc3ccccc32)o1`, the “inhibition (INH)” value with MCF7 [1] is listed as 9%. For the same molecule, the IC50 was 58.3 µM in the test on MCF7 [2] and above 118 µM in the test with HepG2.
On to `NC(=O)Cn1c(-c2ccco2)nc2ccccc21`, for which, in the test on MCF7 [1], the “inhibition (INH)” value stood at 13%. Also, the IC50 was 118 µM in the test with MCF7 [2] and 157 µM with HepG2.
Regarding `Cc1ccc(-c2nc3ccccc3n2Cc2nnco2)o1`, the results for the IC50 in the test with MCF7 [2] and with HepG2 were above 177 µM and 132 µM, respectively.
As to `COC(=O)Cn1c(-c2ccc(C)o2)nc2ccccc21`, the “inhibition (INH)” value in the test with MCF7 [1] turned out to be 38%. Moreover, the IC50 in the test on MCF7 [2] was 87 µM; in the test on HepG2 it was above 185 µM.
For the molecule `N=C1N=C(n2c(-c3ccco3)nc3ccccc32)CN1`, in the test on MCF7 [1], the “inhibition (INH)” value is recorded as 22%. Also, the IC50 in the test with MCF7 [2] came to 93 µM; with HepG2 it was 63.5 µM.
On to `S=c1[nH]nc(Cn2c(-c3ccco3)nc3ccccc32)s1`, for which the “inhibition (INH)” value in the test on MCF7 [1] was found to be 14%. Besides, the IC50 in the test on MCF7 [2] turned out to be 52.6 µM; in the test with HepG2 it was 47.6 µM.
Turning to `NNC(=O)Cn1c(-c2ccco2)nc2ccccc21`, in the test on MCF7 [1], the “inhibition (INH)” value was found to be 19%. The IC50 in the test on HepG2 was above 195 µM.
On to `Cc1ccc(-c2nc3ccccc3n2CC(=O)N/N=C/c2ccccc2Cl)o1`, for which the IC50 in test [3] stood at 1.26 µM; in the test with MCF7 [2] it was 21.2 µM; in the test with HepG2, 22.6 µM. The “inhibition (INH)” value with MCF7 [1] is 96%.
